# Measured values taken from ChEMBL document CHEMBL3286196 (J Med Chem, 2014).
# Active and inactive are the calls of the source. The rule behind the calls is not given here.
# Tests used:
# [1] = tested on: HL-60; assay: Cytotoxicity against human HL60 cells assessed as inhibition of proliferation after 48 hrs by MTT assay; assay type: functional, cell-based; conditions: HL-60, 48 h
# [2] = tested on: HL-60; assay: Cytotoxicity against human HL60 cells assessed as inhibition of proliferation after 72 hrs by MTT assay; assay type: functional, cell-based; conditions: HL-60, 72 h
# [3] = Cytotoxicity against human […] cells assessed as inhibition of proliferation after 48 hrs by MTT assay; assay type: functional, cell-based
# [4] = tested on: HeLa; assay: Cytotoxicity against human HeLa cells assessed as inhibition of proliferation after 48 hrs by MTT assay; assay type: functional, cell-based
# [5] = tested on: HepG2; assay: Cytotoxicity against human HepG2 cells assessed as inhibition of proliferation after 48 hrs by MTT assay; assay type: functional, cell-based; conditions: HepG2, 48 h
# [6] = species: Rattus norvegicus; assay: Binding affinity to NADPH-reduced rat recombinant wild type TrxR after 30 mins by SDS-PAGE
# Summary of the method: (§1)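 Proteins were reduced, then incubated with the labelling compound for 30 min at room temperature. Samples were separated by SDS-PAGE. The gel was imaged by fluorescence and then stained with Coomassie Blue.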
# [7] = tested on: T1, Thioredoxin reductase 1, cytoplasmic (Rattus norvegicus), O89049 [U498C]; assay: Binding affinity to NADPH-reduced rat recombinant TrxR1 U498C mutant after 30 mins by SDS-PAGE; summary of the method: as §1
# T1 sequence (whole entry): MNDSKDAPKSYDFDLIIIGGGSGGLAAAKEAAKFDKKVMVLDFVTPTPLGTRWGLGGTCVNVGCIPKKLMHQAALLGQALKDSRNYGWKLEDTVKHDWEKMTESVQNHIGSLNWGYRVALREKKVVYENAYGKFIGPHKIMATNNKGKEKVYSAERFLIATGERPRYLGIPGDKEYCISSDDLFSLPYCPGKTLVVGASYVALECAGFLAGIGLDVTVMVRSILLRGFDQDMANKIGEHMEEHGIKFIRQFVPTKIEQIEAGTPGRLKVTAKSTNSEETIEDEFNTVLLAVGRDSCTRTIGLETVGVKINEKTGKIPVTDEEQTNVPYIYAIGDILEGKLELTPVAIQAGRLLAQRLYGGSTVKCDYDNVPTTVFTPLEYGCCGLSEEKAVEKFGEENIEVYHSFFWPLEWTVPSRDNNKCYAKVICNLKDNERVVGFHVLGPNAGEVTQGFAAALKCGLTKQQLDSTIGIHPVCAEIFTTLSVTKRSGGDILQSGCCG
Compound,IC50 [1] [µM],IC50 [2] [µM],IC50 [3] [µM],IC50 [4] [µM],IC50 [5] [µM],Activity [6],Activity [7]
Nc1ccc([As](=O)(O)O)cc1 [ARSANILIC ACID],> 10,> 10,> 10,> 10,> 10,–,–
O=[As][As+](=O)[O-] (centres undefined) [ARSENIC TRIOXIDE],6.5,5.7,> 10,> 10,> 10,–,–
Nc1ccc2c3c(cccc13)C(=O)N(CCCCCC(=O)Nc1ccc([As](O)O)cc1)C2=O,–,–,–,–,–,Active,Active
Nc1ccc2c3c(cccc13)C(=O)N(CCCCCC(=O)Nc1ccc([As]3SCCCS3)cc1)C2=O,–,–,–,–,–,inactive,Active
